In ChEMBL document CHEMBL3862007, “Synthesis and antimicrobial activity of small cationic amphipathic aminobenzamide marine natural product mimics and evaluation of relevance against clinical isolates including ESBL-CARBA producing multi-resistant bacteria” (Bioorg Med Chem, 2016):

Legend:
[1] = system: Enterococcus faecium; assay: Antibacterial activity against vancomycin-resistant Enterococcus faecium 50901530 after 24 hrs by microdilution method; type: functional; settings: Enterococcus faecium, 50901530, 24 h
[2] = system: Pseudomonas aeruginosa; assay: Antibacterial activity against multi-drug resistant/VIM producing Pseudomonas aeruginosa 50692520 after 24 hrs by microdilution method; type: functional; settings: Pseudomonas aeruginosa, 50692520, 24 h
[3] = system: Klebsiella pneumoniae; assay: Antibacterial activity against multi-drug resistant/VIM1 producing Klebsiella pneumoniae 50667959 after 24 hrs by microdilution method; type: functional; settings: Klebsiella pneumoniae, 50667959, 24 h
[4] = system: Staphylococcus aureus; assay: Antibacterial activity against methicillin resistant Staphylococcus aureus clinical isolate 85/2082 after 24 hrs by microdilution method; type: functional; settings: isolate 85/2082, 24 h
[5] = system: Escherichia coli; assay: Antibacterial activity against multi-drug resistant/NDM-1 producing Escherichia coli 50676002 after 24 hrs by microdilution method; type: functional; settings: Escherichia coli, 50676002, 24 h
[6] = system: Acinetobacter baumannii; assay: Antibacterial activity against multi-drug resistant/OXA-23 producing Acinetobacter baumannii K44-35 after 24 hrs by microdilution method; type: functional; settings: K44-35, 24 h
[7] = system: Escherichia coli; assay: Antibacterial activity against Escherichia coli clinical isolate after 24 hrs by microdilution method; type: functional
[8] = system: Klebsiella pneumoniae; assay: Antibacterial activity against multi-drug resistant/KPC-2 producing Klebsiella pneumoniae K47-25 after 24 hrs by microdilution method; type: functional; settings: K47-25, 24 h
[9] = system: Pseudomonas aeruginosa; assay: Antibacterial activity against multi-drug resistant/VIM-4 producing Pseudomonas aeruginosa K34-73 after 24 hrs by microdilution method; type: functional; settings: K34-73, 24 h
[10] = system: Staphylococcus aureus; assay: Antibacterial activity against methicillin resistant Staphylococcus aureus IHT 99040 after 24 hrs by microdilution method; type: functional; settings: IHT 99040, 24 h
[11] = system: Enterococcus faecium; assay: Antibacterial activity against vancomycin-resistant Enterococcus faecium K36-18 after 24 hrs by microdilution method; type: functional; settings: K36-18, 24 h
[12] = Selectivity index, ratio of hemolytic EC50 for human RBC to MIC for Staphylococcus aureus ATCC 9144
[13] = system: Staphylococcus aureus; assay: Antibacterial activity against Staphylococcus aureus clinical isolate after 24 hrs by microdilution method; type: functional
[14] = system: Escherichia coli; assay: Antibacterial activity against multi-drug resistant/NDM-1 producing Escherichia coli 50739822 after 24 hrs by microdilution method; type: functional; settings: Escherichia coli, 50739822, 24 h
[15] = system: Escherichia coli; assay: Antibacterial activity against multi-drug resistant/VIM-29 producing Escherichia coli 50639799 after 24 hrs by microdilution method; type: functional; settings: Escherichia coli, 50639799, 24 h
[16] = system: Escherichia coli; assay: Antibacterial activity against Escherichia coli ATCC 25922 after 48 hrs by microdilution method; type: functional; settings: ATCC 25922, 48 h
[17] = system: Bacillus subtilis; assay: Antibacterial activity against Bacillus subtilis 168 ATCC 23857 after 48 hrs by microdilution method; type: functional; settings: subsp. subtilis str. 168 ATCC 23857, 48 h
[18] = system: Acinetobacter baumannii; assay: Antibacterial activity against multi-drug resistant/OXA-58 producing Acinetobacter baumannii K12-21 after 24 hrs by microdilution method; type: functional; settings: K12-21, 24 h
[19] = system: Pseudomonas aeruginosa; assay: Antibacterial activity against multi-drug resistant/NDM1 producing Pseudomonas aeruginosa 50692172 after 24 hrs by microdilution method; type: functional; settings: Pseudomonas aeruginosa, 50692172, 24 h
[20] = Antibacterial activity against methicillin-resistant Staphylococcus epidermidis RP62A CCUG 31568 (ATCC 35984) after 48 hrs by microdilution method; type: functional
Summary of the method: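 Broth microdilution MIC against the reference-strain panel. Compounds were supplied as HCl salts for aqueous solubility in the test medium. Precipitation in the test buffer is flagged at higher concentrations.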

[21] = system: Klebsiella pneumoniae; assay: Antibacterial activity against Klebsiella pneumoniae clinical isolate after 24 hrs by microdilution method; type: functional
[22] = system: Enterococcus faecium; assay: Antibacterial activity against vancomycin-resistant Enterococcus faecium 50758899 after 24 hrs by microdilution method; type: functional; settings: Enterococcus faecium, 50758899, 24 h
[23] = system: Pseudomonas aeruginosa; assay: Antibacterial activity against Pseudomonas aeruginosa PAO1 DSM 19880 (ATCC 15692) after 48 hrs by microdilution method; type: functional
[24] = system: Acinetobacter baumannii; assay: Antibacterial activity against multi-drug resistant/OXA-23 producing Acinetobacter baumannii K47-42 after 24 hrs by microdilution method; type: functional; settings: K47-42, 24 h
[25] = system: Enterococcus sp.; assay: Antibacterial activity against Enterococcus sp. clinical isolate after 24 hrs by microdilution method; type: functional
[26] = system: Klebsiella pneumoniae; assay: Antibacterial activity against multi-drug resistant/OXA-245 producing Klebsiella pneumoniae 50625602 after 24 hrs by microdilution method; type: functional; settings: Klebsiella pneumoniae, 50625602, 24 h
[27] = system: Pseudomonas aeruginosa; assay: Antibacterial activity against multi-drug resistant/IMP-14 producing Pseudomonas aeruginosa K44-24 after 24 hrs by microdilution method; type: functional; settings: K44-24, 24 h
[28] = system: Staphylococcus aureus; assay: Antibacterial activity against methicillin resistant Staphylococcus aureus NCTC 10442 after 24 hrs by microdilution method; type: functional; settings: NCTC 10442, 24 h
[29] = system: Pseudomonas aeruginosa; assay: Antibacterial activity against multi-drug resistant/VIM-2 producing Pseudomonas aeruginosa K34-7 after 24 hrs by microdilution method; type: functional; settings: K34-7, 24 h
[30] = system: Enterococcus faecium; assay: Antibacterial activity against vancomycin-resistant Enterococcus faecium TUH50-22 after 24 hrs by microdilution method; type: functional; settings: TUH50-22, 24 h
[31] = system: Klebsiella pneumoniae; assay: Antibacterial activity against multi-drug resistant/NDM1/OXA-181 producing Klebsiella pneumoniae 50531633 after 24 hrs by microdilution method; type: functional; settings: Klebsiella pneumoniae, 50531633, 24 h
[32] = system: Escherichia coli; assay: Antibacterial activity against multi-drug resistant/IMP-26 producing Escherichia coli 50857972 after 24 hrs by microdilution method; type: functional; settings: Escherichia coli, 50857972, 24 h
[33] = system: Acinetobacter baumannii; assay: Antibacterial activity against multi-drug resistant/OXA-24 producing Acinetobacter baumannii K55-13 after 24 hrs by microdilution method; type: functional; settings: K55-13, 24 h
[34] = system: Enterococcus faecium; assay: Antibacterial activity against vancomycin-resistant Enterococcus faecium 50673722 after 24 hrs by microdilution method; type: functional; settings: Enterococcus faecium, 50673722, 24 h
[35] = Hemolytic activity in human RBC after 1 hr; type: ADME, cell-based; settings: Erythrocyte
[36] = system: Acinetobacter baumannii; assay: Antibacterial activity against multi-drug resistant/OXA-23 producing Acinetobacter baumannii K63-58 after 24 hrs by microdilution method; type: functional; settings: K63-58, 24 h
[37] = system: Escherichia coli; assay: Antibacterial activity against multi-drug resistant/OXA-48 producing Escherichia coli 50579417 after 24 hrs by microdilution method; type: functional; settings: Escherichia coli, 50579417, 24 h
[38] = system: Corynebacterium glutamicum; assay: Antibacterial activity against Corynebacterium glutamicum ATCC 13032 after 48 hrs by microdilution method; type: functional; settings: ATCC 13032, 48 h
[39] = system: Pseudomonas aeruginosa; assay: Antibacterial activity against Pseudomonas aeruginosa clinical isolate after 24 hrs by microdilution method; type: functional
[40] = system: Staphylococcus aureus; assay: Antibacterial activity against methicillin resistant Staphylococcus aureus N315 after 24 hrs by microdilution method; type: functional; settings: N315, 24 h
[41] = system: Staphylococcus aureus; assay: Antibacterial activity against methicillin resistant Staphylococcus aureus clinical isolate WIS after 24 hrs by microdilution method; type: functional
[42] = system: Staphylococcus aureus; assay: Antibacterial activity against Staphylococcus aureus ATCC 9144 after 48 hrs by microdilution method; type: functional; settings: ATCC 9144, 48 h
[43] = system: Klebsiella pneumoniae; assay: Antibacterial activity against multi-drug resistant/NDM1 producing Klebsiella pneumoniae K66-45 after 24 hrs by microdilution method; type: functional; settings: K66-45, 24 h

Question: With `CC(C)(C)c1cc(C(=O)Nc2ccccc2C(=O)NCCNC(=N)N)cc(C(C)(C)C)c1.Cl` as the compound, how does the MIC [1] read?
Answer: Its MIC is 4 µg/mL.

Question: And the MIC [2]?
Answer: The MIC was 32 µg/mL.

Question: What about the MIC [3] of the same compound?
Answer: Its MIC is 32 µg/mL.

Question: And the MIC [4]?
Answer: The MIC was 4 µg/mL.

Question: What about the MIC [5] of the same compound?
Answer: The MIC was greater than 32 µg/mL.

Question: And the MIC [6]?
Answer: The MIC was 16 µg/mL.

Question: What about the MIC [7] of the same compound?
Answer: Its MIC is 8 µg/mL.

Question: And the MIC90 [7]?
Answer: Its MIC90 is 8 µg/mL.

Question: And the MIC [8]?
Answer: Its MIC is 32 µg/mL.

Question: What about the MIC [9] of the same compound?
Answer: Its MIC is greater than 32 µg/mL.

Question: What about the MIC [10] of the same compound?
Answer: The MIC was greater than 4 µg/mL.

Question: What about the MIC [11] of the same compound?
Answer: Its MIC is 8 µg/mL.

Question: What about the Selectivity Index [12] of the same compound?
Answer: The Selectivity Index was 37.

Question: And the MIC [13]?
Answer: Its MIC is 2 µg/mL.

Question: What about the MIC90 [13] of the same compound?
Answer: The MIC90 was 2 µg/mL.

Question: And the MIC [14]?
Answer: Its MIC is 32 µg/mL.

Question: What about the MIC [15] of the same compound?
Answer: Its MIC is 16 µg/mL.

Question: What about the MIC [16] of the same compound?
Answer: The MIC was 8 µg/mL.

Question: What about the MIC [17] of the same compound?
Answer: The MIC was 1 µg/mL.

Question: And the MIC [18]?
Answer: Its MIC is 32 µg/mL.

Question: What about the MIC [19] of the same compound?
Answer: Its MIC is 32 µg/mL.

Question: What about the MIC [20] of the same compound?
Answer: Its MIC is 2 µg/mL.

Question: What about the MIC [21] of the same compound?
Answer: Its MIC is 16 µg/mL.

Question: And the MIC90 [21]?
Answer: Its MIC90 is 16 µg/mL.

Question: What about the MIC [22] of the same compound?
Answer: The MIC was 8 µg/mL.

Question: What about the MIC [23] of the same compound?
Answer: The MIC was 16 µg/mL.

Question: And the MIC [24]?
Answer: The MIC was 16 µg/mL.

Question: And the MIC [25]?
Answer: Its MIC is 8 µg/mL.

Question: And the MIC90 [25]?
Answer: Its MIC90 is 4 µg/mL.

Question: What about the MIC [26] of the same compound?
Answer: Its MIC is 16 µg/mL.

Question: And the MIC [27]?
Answer: The MIC was greater than 32 µg/mL.

Question: What about the MIC [28] of the same compound?
Answer: Its MIC is 4 µg/mL.

Question: And the MIC [29]?
Answer: Its MIC is greater than 32 µg/mL.

Question: What about the MIC [30] of the same compound?
Answer: The MIC was 4 µg/mL.

Question: What about the MIC [31] of the same compound?
Answer: Its MIC is 16 µg/mL.

Question: And the MIC [32]?
Answer: Its MIC is 16 µg/mL.

Question: What about the MIC [33] of the same compound?
Answer: Its MIC is 32 µg/mL.

Question: What about the MIC [34] of the same compound?
Answer: Its MIC is 8 µg/mL.

Question: And the EC50 [35]?
Answer: The EC50 was 37 µg/mL.

Question: And the MIC [36]?
Answer: The MIC was 32 µg/mL.

Question: What about the MIC [37] of the same compound?
Answer: Its MIC is 32 µg/mL.

Question: And the MIC [38]?
Answer: Its MIC is 0.5 µg/mL.

Question: And the MIC [39]?
Answer: Its MIC is 16 µg/mL.

Question: And the MIC90 [39]?
Answer: The MIC90 was 32 µg/mL.

Question: What about the MIC [40] of the same compound?
Answer: Its MIC is 4 µg/mL.

Question: What about the MIC [41] of the same compound?
Answer: The MIC was 4 µg/mL.

Question: And the MIC [42]?
Answer: The MIC was 1 µg/mL.

Question: What about the MIC [43] of the same compound?
Answer: The MIC was 32 µg/mL.
